Assay outcomes (PubChem BioAssay)
This is a sample that favours compounds with a hit; in the whole collection about 2.2% have one here.
Arbovirus anti – arbovirus infection inhibition. arbovirus infection cell-based antiviral screen. inhibition, % at 10 µM. actives 0.37% (n = 200,000). AID 1251; in the data active = inhibition above about 30%
PKD1 kinase inh – inhibitors of human PKD1 kinase; PKD1 kinase fluorescence polarization assay; inhibition, % (test concentration not listed); Q15139; AID 797; actives 0.056% (n = 200,000); in the data active = inhibition above about 50%
DTT redox prof – compounds producing H2O2 with reducing agent – biochemical, NIH compound library profiling, artefact control for MLSCN library redox annotation, primary screen; DTT-dependent redox cycling H2O2, phenol red/HRP absorbance; 100% = 100 µM peroxide control, 0% = buffer; activation, % at 10 µM; actives 0.03% (n = 200,000);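 active = activation of at least 50% relative to the plate's high and low controls in the primary single-dose screen; inactive = activation below 50%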;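 note: compound incubated with DTT at 0.8 mM final as the reducing agent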
p97 inhibitor – inhibitors of human p97 ATPase; actives 0.42% (n = 220,000); inhibition, % at 8 µM; recombinant p97 ATPase, Kinase-Glo ATP luminescence, 3 h; in the data active = inhibition above about 15%;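 note: 0% = DMSO vehicle and 100% = wells lacking enzyme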
Wee1 stabilizer – blocks degradation of human Wee1 kinase; P30291; reporter increase, % at 5 µM; AID 1321; HeLa Luc-Wee1K328M stability, luciferase luminescence; 100% = proteasome inhibitor MG132 effect; actives 1.2% (n = 220,000);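 active = activation above the mean of all tested compounds plus 3 SD, set per screening run, cut at about 8.8% in these data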;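 note: cells exposed to compound for 20 h before luminescence read; 0% = DMSO alone and 100% = MG132 at 30 µM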
Target sequence (P30291 whole entry K328M): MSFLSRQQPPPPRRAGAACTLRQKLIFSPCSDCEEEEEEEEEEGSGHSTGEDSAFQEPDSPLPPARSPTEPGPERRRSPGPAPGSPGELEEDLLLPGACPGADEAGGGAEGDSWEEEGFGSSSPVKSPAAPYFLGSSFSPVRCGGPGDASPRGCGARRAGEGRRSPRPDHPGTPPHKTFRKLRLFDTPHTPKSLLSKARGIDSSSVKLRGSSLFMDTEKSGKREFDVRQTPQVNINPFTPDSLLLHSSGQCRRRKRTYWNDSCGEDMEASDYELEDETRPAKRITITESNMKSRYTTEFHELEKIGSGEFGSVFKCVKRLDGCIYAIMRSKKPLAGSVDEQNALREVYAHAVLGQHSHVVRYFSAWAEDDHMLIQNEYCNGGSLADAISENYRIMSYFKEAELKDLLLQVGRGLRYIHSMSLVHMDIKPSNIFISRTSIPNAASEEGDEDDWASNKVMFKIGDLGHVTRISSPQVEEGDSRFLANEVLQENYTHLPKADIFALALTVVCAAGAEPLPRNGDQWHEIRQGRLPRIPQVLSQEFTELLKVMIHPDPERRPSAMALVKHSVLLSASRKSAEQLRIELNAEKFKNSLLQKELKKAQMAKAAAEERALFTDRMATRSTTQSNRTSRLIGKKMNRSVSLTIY
RBBP9 inhibitor – inhibitors of human serine hydrolase RBBP9 | recombinant RBBP9, FP-Rh probe fluorescence polarization | inhibition, % at 7.94 µM | actives 0.2% (n = 220,000);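 active = inhibition above the campaign mean of all tested compounds plus 3 SD, cut at about 14% in these data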;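 note: plate controls were DMSO wells with RBBP9 for no effect and wells lacking RBBP9 protein for full effect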
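Assay system: recombinant human RBBP9; Reagent: Serine-hydrolase probe FP-Rh, 375 nM pre-mixing; Doses: 7.94 µM single dose, 0.794% DMSO; Incubation: 30 min then 45 min, 25 °C; Detection: fluorescence polarization (mP), excitation 525 nm, emission 598 nm; Evaluation: percent inhibition from mP, scaled between DMSO and no-protein wells.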
Wee1 degr conf – human Wee1 degradation inhibition, confirmation | shares compounds with Wee1 stabilizer | HeLa Luc-Wee1K328M degradation, luminescence; vehicle 0%, proteasome-blocked wells 100% | activation, % at 5 µM | actives 4% (n = 1,100) | AID 1410; in the data active = activation above about 8.9%
An asterisk follows results filed as active; . = no result given.

SMILES	Arbovirus anti	PKD1 kinase inh	DTT redox prof	p97 inhibitor	Wee1 stabilizer	RBBP9 inhibitor	Wee1 degr conf
O=C(NNC(=S)NCc1ccccc1)c1cccc([N+](=O)[O-])c1	6	-2	1	6	0	5	.
O=C(/C(=C/O)N=Nc1ccccc1)c1cccs1	3	-3	0	4	11*	-6	2
COc1ccc(/C(C)=N/NC(=S)Nc2cc(C)ccc2C)cc1	1	-5	-2	-1	-3	-3	.
O=C(N/N=C/c1ccc2ncccc2c1)c1ccco1	4	0	0	-9	13*	-9	-4
COc1ccc(S(=O)(=O)Nc2nnc(Cc3ccc(OC)c(OC)c3)s2)cc1	-2	2	0	-7	0	-4	.
Cc1ccccc1NC(=O)c1cc(C(=O)c2cc(Cl)ccc2O)cn(-c2ccccc2C)c1=O	-10	-12	0	4	14*	-34	0
Cc1ccc(CCNC(=O)CNC(=S)N(Cc2ccccc2)Cc2cccnc2)cc1	-7	8	-1	1	15*	-3	0
NS(=O)(=O)c1cccc(NC(=O)CSc2nc3ccc(Cl)cc3[nH]2)c1	18	-6	0	5	12*	-6	-3
Cc1ccnc(NC(=O)c2cc3ccccc3oc2=O)c1	-5	-5	0	0	13*	-8	5
Cc1c(N=NC2=C(O)CCCC2=O)c(=O)n(-c2ccccc2)n1C	-6	-3	-1	-2	1	-6	.
O=C(NCc1cccs1)C1CCC(CNS(=O)(=O)c2ccccc2)CC1 (stereo unspecified)	1	0	0	0	12*	-1	1
C=CCn1c(O)c(C2=c3ccccc3=NC2=O)s/c1=N/c1nccs1	-8	3	-1	3	-1	0	.
COc1ccc(CCN2C(=O)N(c3ccc(OC)cc3)C(=O)C2CC(=O)Nc2ccccc2)cc1 (stereo unspecified)	1	5	-1	-3	21*	-7	2
COc1ccc(CCC(=O)OCC(=O)c2cccc(OC)c2)cc1	1	4	0	-1	0	-3	.
O=C(COc1ccc(Cl)cc1Cl)N/N=C/c1ccc(OC2OC(CO)C(O)C(O)C2O)cc1 (stereo unspecified)	.	.	.	7	5	-5	.
Cn1c(=NC(=O)c2ccccc2[N+](=O)[O-])sc2cccc(F)c21	.	.	.	2	17*	1	0
Fc1cccc(/C=N/Nc2nc3ccccc3[nH]2)c1	-2	-8	-2	7	11*	-1	0
Cc1cccc(OCC(=O)O/N=C(\N)c2ccccn2)c1C	-7	-5	3	-1	11*	10	4
COC(=O)c1ccccc1NC(=O)C(C)Oc1ccccc1 (stereo unspecified)	1	-3	-3	0	17*	-4	2
CN(c1ccc(OCC(=O)NCc2cccnc2)cc1)S(=O)(=O)c1ccc(Cl)cc1	7	-10	-3	-1	-1	-3	.
O=C(OCc1ccc(F)cc1)c1ccc2ccccc2n1	14	1	0	-4	0	-5	.
CCN(C(=O)COC(=O)c1[nH]c(=O)[nH]c(=O)c1N)c1ccccc1	5	-7	-2	2	1	1	.
Cc1cc(C(=O)NNC(=O)c2cccc(C(F)(F)F)c2)no1	.	.	.	7	-3	-10	.
O=C(CSc1cccs1)NCCc1ccccc1	-3	-8	0	-2	-3	-6	.
CN(C)C(=O)c1c2c(nc3ccccc13)CCCC2	-5	-2	-1	7	-3	-7	.
Cc1c(-n2c(-c3ccccc3)nc3ccccc3c2=O)c(=O)n(-c2ccccc2)n1C	-4	-1	-1	1	0	-4	.
CCN(CCC(=O)Nc1cc([N+](=O)[O-])ccc1OC)Cc1ccccc1	-8	-9	0	1	13*	3	3
COc1cccc2cc(-c3cn4ccc(C)cc4n3)c(=O)oc12	.	-10	0	-5	14*	4	2
C=CCNC(=O)/C=C/c1c(F)cccc1Cl	-8	1	1	1	13*	-4	0
O=C(NCc1ccc2c(c1)OCO2)c1ccc2c(c1)OCO2	.	.	.	-3	16*	-14	-4
